Screens: PubChem BioAssay, several laboratories
NadD inh: inhibitors of S. aureus NadD, primary screen, biochemical, colorimetric, uHTS. Nicotinate-nucleotide adenylyltransferase NadD (Staphylococcus aureus N315). purified NadD enzyme, colorimetric absorbance read-out. inhibition, % at 20 µM. 360,000 tested, 0.78% active; in the data active means inhibition above about 26%
GRK2 aptamer HTS: compounds blocking aptamer binding on GRK2 – biochemical, human GRK2, bead flow cytometry, HTS, primary screen; 330,000 tested, 0.59% active; AID 488847, 2010; inhibition of aptamer binding, % at 10 µM; FAM-aptamer displacement from GRK2; Beta-adrenergic receptor kinase 1 (Homo sapiens), P25098;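 active means inhibition of aptamer binding above 40%, roughly 3 SD of noise, on plates passing a quality check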;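 further: median bead fluorescence of bound FAM aptamer so fluorescent compounds give negative values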
ABHD5 PLIN5 PPI: ABHD5-PLIN5 interaction inhibitors, primary screen, cell lysate, split luciferase complementation, luminescence; Perilipin-5 (Homo sapiens) + 1-acylglycerol-3-phosphate O-acyltransferase ABHD5 (Homo …; Split G. princeps luciferase complementation, 4 h; inhibition, % at 4 µM; 360,000 tested, 0.78% active; AID 602281, 2012;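 active means inhibition above the mean inhibition across every tested compound plus 3 SD, cut at about 22% in these data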
SENP1 inh: human SENP1 catalytic domain inhibitors, primary screen, biochemical, FRET, uHTS. Sentrin-specific protease 1 (Homo sapiens), Q9P0U3. recombinant SENP1 catalytic domain, CyPet-SUMO1-YPet FRET cleavage. inhibition, % at 10 µM. 360,000 tested, 0.21% active. AID 624204, 2012;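 active means inhibition at least 30% at 10 µM, raw YFP signal under a set limit, fluorescence ratio 0.5 to 1.5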
Target sequence (Q9P0U3 419-644 limits assumed): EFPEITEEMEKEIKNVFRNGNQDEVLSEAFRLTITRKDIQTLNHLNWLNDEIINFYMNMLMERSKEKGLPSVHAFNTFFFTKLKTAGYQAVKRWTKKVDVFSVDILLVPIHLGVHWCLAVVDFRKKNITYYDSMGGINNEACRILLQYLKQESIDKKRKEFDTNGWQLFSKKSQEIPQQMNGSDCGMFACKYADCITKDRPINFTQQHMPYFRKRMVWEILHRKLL
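material = recombinant human SENP1 catalytic domain, His6-tagged | quantity = 20 pM enzyme | reagent = 25 nM SUMO1 FRET substrate | compound dosing = 10 µM single point, 0.5% DMSO | timing = 50 min enzyme reaction, room temperature, light-protected | detection = FRET, CFP and YFP emission | control set = no-enzyme low, enzyme-DMSO high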
Beta2AR agonist: beta2AR agonists driving receptor internalization, primary screen, cell-based, FAP fluorogen, flow cytometry | Beta-2 adrenergic receptor (Homo sapiens), P07550 | Am2.2-beta2AR cells | AID 504454, 2011 | response, % (no concentration beside the values) | 340,000 tested, 0.43% active;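 active means response above a set limit, near 3 SD of response in nonfluorescent compounds, cut at about 42% in these data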
Target sequence (P07550 whole entry, looked up): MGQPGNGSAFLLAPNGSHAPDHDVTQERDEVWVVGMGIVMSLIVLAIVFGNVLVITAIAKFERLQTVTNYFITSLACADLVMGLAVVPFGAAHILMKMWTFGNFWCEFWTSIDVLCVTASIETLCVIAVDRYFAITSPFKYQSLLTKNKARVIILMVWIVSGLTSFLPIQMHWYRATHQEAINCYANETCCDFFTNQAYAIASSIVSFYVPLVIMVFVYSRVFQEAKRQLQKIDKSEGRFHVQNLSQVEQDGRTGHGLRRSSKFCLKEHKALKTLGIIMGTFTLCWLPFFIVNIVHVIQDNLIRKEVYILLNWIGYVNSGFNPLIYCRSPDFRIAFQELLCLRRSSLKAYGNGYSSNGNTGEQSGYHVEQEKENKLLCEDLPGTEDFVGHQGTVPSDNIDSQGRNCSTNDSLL
Of the large screens only hits and unclear results are named; the others gave an inactive call. This is a sample that favours compounds with a hit; in the whole collection about 2.5% have one here.

O=C1NN(c2ccc(F)c(Cl)c2)C(=O)/C1=C\c1cccc(OC(=O)c2cccs2)c1	NadD inh 30
Cc1ccc(-c2ccc(/C=N/NC(N)=S)o2)cc1	none
N#CC(C#N)=C1C=CC=CN1/C(=C\c1ccccc1)C(=O)c1cccs1	Beta2AR agonist 88
CN1CCN(Cc2c(O)ccc3cc(-c4ccccn4)c(=O)oc23)CC1	Beta2AR agonist 69
Clc1ccc(-c2nc3ccc(Cl)cn3c2Cc2cccc(Cl)c2)cc1	none (no result: GRK2 aptamer HTS, Beta2AR agonist)
CC(C)N(C(=O)[C@H]1C[C@H](CC(=O)NCc2cccc(C(F)(F)F)c2)C(=O)N2CCc3c([nH]c4cc(-c5ccco5)ccc34)[C@]12C)C(C)C	ABHD5 PLIN5 PPI 22
CCCn1c(N)c(C(=O)COC(=O)/C=C/c2ccc(OC(F)F)c(OC)c2)c(=O)[nH]c1=O	none
COc1ccc(CCN2C(=O)C=CC2=O)cc1OC	ABHD5 PLIN5 PPI 53 (no result: GRK2 aptamer HTS)
CCC(=O)Nc1nnc(SCc2ccc(F)cc2)s1	none
C/C(=C\C(=O)c1ccc(Br)cc1)NCc1ccccc1	Beta2AR agonist 46.4
CCCCN1/C(=C/c2ccc3ccccc3[n+]2CC)Sc2ccccc21	SENP1 inh 70 (no result: GRK2 aptamer HTS, Beta2AR agonist)
N#CCc1c(C#N)c(N)nc(N2CCOCC2)c1C#N	ABHD5 PLIN5 PPI 22.4
CC(Sc1nnc(-c2ccc(Cl)cc2)n1N)C(=O)NCC1CCCO1 (centres undefined)	none
COc1ccc(NC(=O)N(C)C[C@H]2Oc3ccc(NS(=O)(=O)c4ccccc4)cc3C(=O)N([C@H](C)CO)C[C@@H]2C)cc1	none (no result: GRK2 aptamer HTS)
CCOC(=O)c1c(NC(=O)COC(=O)c2cnccn2)sc(C(=O)NC)c1C	none
C#CCOCCOCCOCCNc1nc(N2CCN(C(=O)CCCCCCCCCCNC(=O)Cn3cc(C[C@@H](C)O)nn3)CC2)nc(N2CCN(C(=O)CCCCCCCCCCNC(=O)[C@@H]([C@H](C)CC)n3cc(CCCCCN)nn3)CC2)n1	NadD inh 33.5, ABHD5 PLIN5 PPI 54.9, Beta2AR agonist 95.4
Cc1ccc(NC(=O)Nc2ccc3c(c2)nc(C)n3C)cc1	none
O=C1NC(=S)S/C1=C\c1cc2ccccc2nc1N1CCCCC1	SENP1 inh 76.5 (no result: GRK2 aptamer HTS)
COC(=O)c1ccc2c(c1)c(-c1ccccc1)c(-c1ccccc1)n2C	none
CN1CCN(c2ccc(Cl)cc2NC(=O)/C=C/c2cccc(F)c2)CC1	ABHD5 PLIN5 PPI 22
Oc1ccc2ccccc2c1N=Nc1ccccn1	none
C=CCc1cccc(/C=N/NC(=O)c2ccc3nc[nH]c3c2)c1O	none
CCOC1=C/C(=C/c2c(N)n3nc(-c4ccccc4)sc3nc2=O)C=CC1=O	NadD inh 43 (no result: GRK2 aptamer HTS)
Cc1ccc(-c2nn(-c3ccccc3)cc2C=C2SC(=S)N(CCS(=O)(=O)O)C2=O)cc1	NadD inh 30 (no result: GRK2 aptamer HTS, Beta2AR agonist)
Cc1ccc(NC2=Nc3ccccc3N3C2=Nc2c(c(C)nn2-c2ccccc2)C3c2ccc(O)c(O)c2)cc1 (centres undefined)	NadD inh 61 (no result: GRK2 aptamer HTS)
O=C(CCN1C(=O)/C(=C/C=C/c2ccccc2)SC1=S)Nc1nc2ccccc2s1	NadD inh 42
Cc1nc(N)sc1-c1csc(Nc2cc(N(C)C)ccc2Cl)n1	NadD inh 42 (no result: GRK2 aptamer HTS, Beta2AR agonist)
CC(C)(C)c1ccc(S(=O)(=O)NC(=O)C2(C)CCN2C(=O)C2(c3ccc(Cl)cc3)CC2)cc1 (centres undefined)	none (no result: GRK2 aptamer HTS, Beta2AR agonist)
CSc1nc(N(C)CCO)c2sc3nc(-c4ccco4)c4c(c3c2n1)CCC4	none
O=C(N/N=C/c1ccc(O)c(O)c1O)/C(=C/c1ccc([N+](=O)[O-])cc1)NC(=O)c1ccccc1	NadD inh 44
O=C(CN1C(=O)/C(=C2\SC(=S)N(CCS(=O)(=O)O)C2=O)c2ccccc21)Nc1cccc(Br)c1	NadD inh 51.0
COc1cccc(CN2CC(C(=O)NC3CCC(O)CC3)CCC2=O)c1 (centres undefined)	none
O=c1oc2ccccc2n1CCn1c2ccccc2c2nc3ccccc3nc21	none
CCOc1cc(/C=C2/C(=O)ON=C2C)ccc1OCc1ccccc1F	Beta2AR agonist 77
Cc1oc2c(c(C)cc3oc(=O)c(CC(=O)NCCCO)c(C)c32)c1C	none
COc1ccc(NC(=O)c2ccccc2NS(=O)(=O)c2ccc(CNC(C)=O)cc2)c(OC)c1	none
CCOc1ccc(N=C2NC(=O)S/C2=C\c2ccc(N(C)C)cc2)cc1	NadD inh 37
Cc1ccc(S(=O)(=O)N2CCOCC2)cc1C(=O)NCc1ccccc1CN1CCCC1	none
CCCCC1CCC(C(=O)Nc2ccc(S(=O)(=O)Nc3nccs3)cc2)CC1 (centres undefined)	NadD inh 33
COCCNC(=O)/C(C#N)=C/c1cc(Br)c(O)c(OC)c1	GRK2 aptamer HTS 43
O=[N+]([O-])c1cc(Br)c(Nc2ccccc2)c([N+](=O)[O-])c1	Beta2AR agonist 47
COc1cc(/C=C2\SC(=S)N(NC(=O)c3ccccc3O)C2=O)ccc1O	SENP1 inh 59
O=C1C(Cl)=C(Nc2ccc(O)cc2)C(=O)c2ccccc21	Beta2AR agonist 73
CC(=O)N(C)c1ccc(C=C2C=Cc3ccccc32)cc1	none (no result: GRK2 aptamer HTS)
CCOc1ccc(-n2c(C)cc(C(=O)CCl)c2C)cc1	Beta2AR agonist 46
O=C(CN1C(=O)/C(=C2/SC(=S)N(CCS(=O)(=O)O)C2=O)c2ccccc21)Nc1cccc(C(F)(F)F)c1	NadD inh 33.9
OC1CCCN(Cc2cccc3ccccc23)C1 (centres undefined)	none
CN(C)c1nc(N2CCN(c3ccc(F)cc3)CC2)c(C#N)c(=O)o1	none (no result: GRK2 aptamer HTS)
CN1CCN(c2cc(N3CCN(C(=O)c4ccco4)CC3)c3c4c(onc24)-c2ccccc2C3=O)CC1	NadD inh 34, SENP1 inh 49
CC(=O)Nc1ccc(N2C(=O)c3ccc(C(=O)Nc4nnc(SCc5ccc(F)cc5)s4)cc3C2=O)cc1	NadD inh 31
CCOC(=O)/C=C/C(=O)Nc1cc(S(=O)(=O)Nc2ccc(OC)cc2)ccc1N1CCOCC1	ABHD5 PLIN5 PPI 22 (no result: GRK2 aptamer HTS)
COC(=O)NNC(=O)c1ccc(C)c(Br)c1	GRK2 aptamer HTS 80
Cc1oc2c(c1C(=O)c1ccccc1)C(=O)C(=O)c1ccccc1-2	GRK2 aptamer HTS 58, Beta2AR agonist 98
Cc1ccccc1NC(=S)NCc1ccc2c(c1)cc(C)n2C	Beta2AR agonist 52
C[C@@H]1CCCCO[C@H](CN(C)S(=O)(=O)c2cn(C)cn2)[C@@H](C)CN([C@H](C)CO)C(=O)c2cc(NC(=O)c3ccncc3)ccc2O1	none (no result: GRK2 aptamer HTS, Beta2AR agonist)
C/C(=N/NS(=O)(=O)c1ccc(Cl)cc1)c1cccc(NC(=O)c2ccncc2)c1	none
NS(=O)(=O)c1cccc(NC(=O)CC(NC(=O)c2ccccc2Cl)c2ccccc2)c1 (centres undefined)	none
